Screens (PubChem BioAssay)
Only some compounds are listed: those with a hit (about 3.5% of all), similar ones and a draw of the others.
Wnt act = activates Wnt/beta-catenin signaling in a reporter cell assay | activation, % at 9.35 µM | 1.2% of 300,000 active | activator, plate reader; in the data active = activation above about 30%, passing the limit was not always enough; inconclusive = no clear call, values can overlap the other calls;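 note: 0% = neutral control wells and 100% = positive control wells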
esBAF inh = inhibitors of esBAF chromatin remodeling in mouse ES cells | Bmi1-luciferase knock-in reporter, 24 h; 100% = twice the neutral-well signal | reporter increase, % at 12.5 µM | 2% of 350,000 active; in the data active = activation above about 40%; inconclusive = no clear call, values can overlap the other calls;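 note: 0% = median of the plate's neutral control wells and 100% = double that signal; a rise in the Bmi1 reporter signal indicates esBAF inhibition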
ERAP1 inh = blocks human ERAP1 aminopeptidase activity | inhibition, % at 10.7 µM | 0.15% of 340,000 active | recombinant ERAP1, Leu-AMC fluorescence, 60 min;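 active = mean replicate inhibition of at least 30%, or all replicates individually reaching that 30% level; inactive = mean below 30% and not every replicate reaching it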;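 note: 0% = neutral control wells and 100% = L-leucinethiol positive control wells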
MITF TRPM1 HTS = MITF TRPM1 promoter activation in melanoma cells. SK-MEL-5 TRPM1-promoter luciferase, 24 h; % of positive control, neutral wells = 0. activation, % at 12.5 µM. 0.75% of 300,000 active;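 active = mean activation of at least 80% with every replicate also reaching 80%; inconclusive = mean reaches 80% but some replicate falls short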;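 note: 0% = neutral control wells and 100% = parthenolide positive control wells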
Cneo AK release = Cryptococcus neoformans lysis via adenylate kinase release | C. neoformans lysis, adenylate kinase release luminescence, 4 h; normalised: neutral wells 0, clomiphene wells 100 | lysis activity, % at 15 µM | 0.2% of 360,000 active;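 active = mean lysis activity across replicates of at least 80%, whatever share of replicates individually reach that level; inactive = mean lysis activity below 80%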
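Material: C. neoformans cells; Schedule: 4 h static compound exposure, 37 °C, read 1 h post-reagent; Measured by: adenylate kinase release luminescence; Read-out: signal increase indicating cell lysis; Controls: Clomiphene as positive lysis control.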
Env fusion inh = blocks HIV Env-driven cell-cell fusion; HeLa-JRFL Env/CEM21 cell fusion, luciferase; inhibition, % at 12.3 µM; 1.1% of 360,000 active;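 active = mean replicate inhibition score of at least 50 and every replicate individually at or above 50; inconclusive = only one of the two criteria met; inactive = mean below 50 and not all replicates reaching 50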;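 note: 0% = plate neutral controls and 100% = maraviroc near 300 nM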
* hit, by the source's call; [ ] = another dose, or the depositor's remark.

How did CCCCNc1ccc(C(F)(F)F)cc1S(=O)(=O)NCCc1ccc(F)cc1 do in these assays?
Wnt act: -3; esBAF inh: -10; MITF TRPM1 HTS: 12; Cneo AK release: 0; Env fusion inh: 72*

Results for CCC(=O)Nc1ccc2c(c1)OC[C@@H](C)N(C(=O)Cc1cccnc1)C[C@H](C)[C@H](OC)CN(C)C2=O ?
esBAF inh: -1; ERAP1 inh: 1; Cneo AK release: 1

Results for Cc1ccc(C)c(OCc2cc(C(=O)N3CCN(C4CCCCC4)CC3)no2)c1 ?
Wnt act: 0; esBAF inh: 1; ERAP1 inh: 1; Cneo AK release: 4

Results for O=C1c2ccccc2CCCC12N=NCC2c1cccc2ccccc12 (stereo unspecified) ?
Wnt act: -3; esBAF inh: -1; MITF TRPM1 HTS: -4; Cneo AK release: -3; Env fusion inh: 11

What do the screens show for `O=c1[nH]c2c(s1)C=Nc1ccccc1N2`?
Wnt act: inconclusive; esBAF inh: 54*; MITF TRPM1 HTS: -13; Cneo AK release: 0; Env fusion inh: -12

Results for COc1ccccc1CC(=O)Nc1ccc(OC)c(OC)c1 ?
esBAF inh: 1; ERAP1 inh: -1; MITF TRPM1 HTS: -4; Cneo AK release: 0

What do the screens show for `COC(=O)c1cccc(CN2C(=O)C(C)Sc3cc(Cl)ccc32)c1` (stereo unspecified)?
Wnt act: -2; esBAF inh: 45*; ERAP1 inh: 4; Cneo AK release: 1; Env fusion inh: -23

What do the screens show for `CO[C@H]1CN(C)C(=O)c2cc(NC(=O)C3CCCCC3)ccc2OC[C@@H](C)N(C(=O)c2ccccc2)C[C@@H]1C`?
esBAF inh: -1; ERAP1 inh: -6; Cneo AK release: -3; Env fusion inh: 4[16.7 µM]

Results for O=C1c2ccccc2NC(c2cccc(O)c2)N1NS(=O)(=O)c1ccccc1 (stereo unspecified) ?
Wnt act: -2; esBAF inh: -6; ERAP1 inh: 38*; MITF TRPM1 HTS: -10; Cneo AK release: -1; Env fusion inh: 8

What do the screens show for `Oc1ccccc1-c1cc(-c2cccc(F)c2)n[nH]1`?
esBAF inh: 45*; Cneo AK release: -8; Env fusion inh: -330

Results for O=C(Nc1ccc(F)c([N+](=O)[O-])c1)c1ccc2c(c1)OCCO2 ?
Wnt act: 20; esBAF inh: 50*; ERAP1 inh: 1; MITF TRPM1 HTS: 56; Cneo AK release: -3; Env fusion inh: -16

Results for O=C(Nc1ccccc1F)c1cc2nc(C(F)F)cc(C(F)F)n2n1 ?
esBAF inh: 58*; MITF TRPM1 HTS: 55; Cneo AK release: 0; Env fusion inh: -226

How did Cc1cccnc1NC(=O)CCCNC(=O)c1ccc(Cl)cc1 do in these assays?
Wnt act: 2; esBAF inh: 4; ERAP1 inh: 0; MITF TRPM1 HTS: 7; Cneo AK release: 1; Env fusion inh: -19

How did COc1ccc(NC(=O)CCC(=O)Nc2ccc3nc(N4CCOCC4)cc(C)c3c2)c(OC)c1 do in these assays?
Wnt act: 3; esBAF inh: 42*; ERAP1 inh: 1; MITF TRPM1 HTS: 60; Cneo AK release: 5; Env fusion inh: -23

How did CCN1c2ccccc2-c2nc3ccccc3n2C1c1ccco1 (stereo unspecified) do in these assays?
Wnt act: 0; esBAF inh: -9; Cneo AK release: 3; Env fusion inh: 55*

What do the screens show for `CO[C@@H]1CN(C)C(=O)c2cc(NS(=O)(=O)c3ccccc3)ccc2OC[C@@H](C)N(Cc2cccnc2)C[C@H]1C`?
esBAF inh: -3; ERAP1 inh: 2; Cneo AK release: 59

Results for O=S(=O)(c1cccs1)N1CCCCN2[C@H](C1)[C@@H](c1ccc(Br)cc1)[C@@H]2CO ?
esBAF inh: -3; ERAP1 inh: -3; Cneo AK release: -2

What do the screens show for `C[C@@H]1CN([C@H](C)CO)C(=O)c2cc(NS(=O)(=O)c3cn(C)cn3)ccc2O[C@@H](C)CCCCO[C@@H]1CN(C)S(=O)(=O)c1ccccc1`?
esBAF inh: 4; ERAP1 inh: -1; Cneo AK release: 1; Env fusion inh: -7[16.7 µM]

How did O=[N+]([O-])c1ccc(N/N=C/c2ccccc2)c(F)c1 do in these assays?
Wnt act: 34*; ERAP1 inh: 1; MITF TRPM1 HTS: 87*; Cneo AK release: -6; Env fusion inh: -59

How did COc1ccc(-c2cc(C(F)(F)F)nc(SCCC(=O)N3CCN(C)CC3)n2)cc1 do in these assays?
Wnt act: -4; MITF TRPM1 HTS: -9; Env fusion inh: -29

Results for COCCn1c(SCC(=O)Nc2ccc3c(c2)OCCO3)nc2c(c1=O)SC(C)C2 (stereo unspecified) ?
Wnt act: 17; esBAF inh: 47*; ERAP1 inh: -3; MITF TRPM1 HTS: 14; Cneo AK release: -3; Env fusion inh: 35

Results for CSc1sc(-c2ccnc(SCC(=O)C(C)(C)C)n2)c2c1C(=O)CC(C)(C)C2 ?
Wnt act: -7; esBAF inh: -10; ERAP1 inh: 8; Env fusion inh: 65*

How did CCCCc1c(C)nn(-c2nnc3c4ccccc4n(C)c3n2)c1C do in these assays?
esBAF inh: 48*; MITF TRPM1 HTS: 49; Cneo AK release: 0

Results for CC(C)C(=O)Nc1ccc2c(c1)C(=O)N(C)[C@H]1CC[C@H](CC(=O)NCc3ccccc3F)O[C@H]1CO2 ?
esBAF inh: 0; Cneo AK release: -4; Env fusion inh: -17[16.7 µM]

What do the screens show for `COc1ccc(-c2noc(CN(C)C3CCOCC3)n2)cc1`?
Wnt act: 0; ERAP1 inh: 3; MITF TRPM1 HTS: 16; Env fusion inh: 10

How did O=C1C(Cl)=C(N2CCCCCC2)C(=O)N1c1ccccc1 do in these assays?
Wnt act: -5; esBAF inh: 7; MITF TRPM1 HTS: -8; Cneo AK release: -1; Env fusion inh: 105*

Results for C[C@H]1CN([C@@H](C)CO)C(=O)c2ccccc2-c2ccccc2CO[C@H]1CN(C)Cc1cccc(C(=O)O)c1 ?
esBAF inh: -2; ERAP1 inh: 1; Cneo AK release: -1; Env fusion inh: -20[16.7 µM]

Results for O=C(Nc1cnccn1)Nc1ccccc1Cl ?
Wnt act: 12; esBAF inh: 7; ERAP1 inh: 1; MITF TRPM1 HTS: 7; Cneo AK release: -1; Env fusion inh: -19

How did CC(=O)Nc1ccc2c(c1)Cc1cc(N3C(=O)C=CC3=O)ccc1-2 do in these assays?
Wnt act: -4; esBAF inh: -1; ERAP1 inh: 34*; MITF TRPM1 HTS: -79; Cneo AK release: 1; Env fusion inh: -18

What do the screens show for `CCOc1ccc2c(c1)C(=O)c1cc(OCC(=O)O)ccc1-2`?
Wnt act: 9; esBAF inh: -5; ERAP1 inh: 2; MITF TRPM1 HTS: -3; Cneo AK release: -3; Env fusion inh: -19
